# Shown is part of a subset that was picked to be rich in hits.
# L major viab: Leishmania major promastigote growth inhibition, primary screen; Leishmania major promastigotes, resazurin fluorescence viability; inhibition, % at 10 µM; hit rate 9% among 200,000; in the data active means inhibition above about 50%;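 further: promastigotes grown with compound for 44 hours at 28 °C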
# Calb FLC: C. albicans growth inhibition with fluconazole, primary screen, CaCi-2 strain, Alamar Blue fluorescence | C. albicans CaCi-2 + fluconazole, 48 h | growth inhibition, % (concentration not given with the values) | hit rate 0.57% among 300,000;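 active means growth inhibition above about 58% in most replicates, limit read from the data, passing the limit was not always enough; inconclusive means exactly half the replicates above a set limit; inactive means most replicates below a set limit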;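 further: all wells also contain fluconazole at 8 µg/ml as a sub-toxic cotreatment; 0% = median of DMSO wells and 100% = median of geldanamycin control wells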
# NALP1 yeast inh: NALP1 inflammasome inhibitors in reconstituted yeast, colorimetric, S. cerevisiae, triplicate retest; AID 2071, 2009; inhibition, % at 10 µM; S. cerevisiae NALP1/ASC/caspase-1 growth, X-gal OD620, 72 h; hit rate 0.61% among 280,000; in the data active means inhibition mostly above about 24%, no sharp cut-off; inactive means mostly below about 32%
# NALP3 yeast inh: NALP3 inflammasome inhibitors in reconstituted yeast, primary screen, luminescence, uHTS; Yeast reconstituted NLRP3/ASC/caspase-1, beta-gal luminescence, 24 h; inhibition, % at 10 µM; hit rate 0.39% among 330,000; AID 2825, 2010;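 active means inhibition of 50% or more; inactive means inhibition below 50%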;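 further: plate controls were induced DMSO wells for no effect and uninduced yeast grown without galactose for full effect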
# PolyA inh: polyadenylation inhibitors in yeast reporter cells, primary screen, luminescence, S. cerevisiae; S. cerevisiae SKY197-pL101 polyadenylation reporter, beta-gal luminescence; efflux-impaired pdr1/pdr3 knockout yeast; score 100 = 6 SD above DMSO; activity score, % at 12 µM; hit rate 0.02% among 300,000; AID 1875, 2009;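 active means lowest replicate activity score at least 50, where 100 means six control SD above control mean; inconclusive means lowest score under 50 but half or more replicates reach 50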;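 further: yeast exposed to compound for 9 h at 30 °C; higher score means more reporter readthrough which indicates perturbed polyadenylation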
# T cruzi repl: inhibitors of intracellular T. cruzi growth, primary screen, luminescence, NIH3T3 host cells; T. cruzi beta-gal in NIH3T3, 90 h; inhibition, % (no concentration beside the values); hit rate 1.4% among 300,000; AID 1885, 2009;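 active means mean inhibition across valid replicates above about 55%, limit read from the data; inconclusive means mean below that limit but half or more replicates reach it; inactive means mean below it, under half of replicates reach it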;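 further: signal also drops with host cell toxicity which is not excluded here; 0% = plate median of DMSO wells and 100% = zero luminescence signal; higher percent means less beta-gal luminescence so fewer parasites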
#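 compound dosing = single 50 nL compound addition per well in DMSO | material = NIH/3T3 host cells with β-galactosidase reporter T. cruzi | input = 5,000 host fibroblasts per well | timing = ≥90 h infection period, 3 h prior cell attachment | read-out basis = percent inhibition of parasite-derived β-gal signal | detection = GalScreen β-gal luminescence, detergent lysis, 60 min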
# * hit, by the source's call; ? = inconclusive; . = not tested or not shown.
SMILES,L major viab,Calb FLC,NALP1 yeast inh,NALP3 yeast inh,PolyA inh,T cruzi repl
CCOC(=O)c1c(-c2ccccc2Cl)cn2ccccc12,10,91*,25,1,5,4
COc1ccc(C(=O)NCCCN2CCOCC2)cc1S(=O)(=O)N1CCCc2ccccc21,2,2,13,4,-6,14
CCOC(=O)C1=C(O)/C(=C/c2ccc(OCC(=O)O)c(OCC)c2)SC1=Nc1ccc(OC)cc1,62*,0,30,7,6,10
CC(=O)NC(CC(=O)N(Cc1ccccc1)c1cccc(C)c1)c1ccccc1 (configuration not stated),.,-5,4,-3,-15,10
COc1ccc(C(=O)Nc2ccc(/C(C)=N/NC(=O)c3ccccc3O)cc2)cc1OC,-4,-3,5,24,14,-21
CC(=O)CCS(=O)(=O)c1ccc(Oc2ccc(S(=O)(=O)CCC(C)=O)cc2)cc1,54*,2,-6,15,2,47
Cc1ccc(-c2csc(NC(=O)c3cccc(S(=O)(=O)N4CCN(C)CC4)c3)n2)cc1,6,24,-31,29,5,19
CSc1ncccc1C(=O)OCC(=O)NCCc1ccccc1,.,.,.,17,.,.
Cc1cc(NC(=O)CN2C(=O)NC(C)(c3ccc(Cl)cc3Cl)C2=O)no1 (configuration not stated),.,.,.,0,.,.
CC(C)/C=C1\CC/C(=C\c2cccnc2)C1=O,54*,2,-6,2,36,56*
COc1ccc(OC)c(S(=O)(=O)Nc2ccc(O)c3ccccc23)c1,100*,-6,104*,12,16,12
N#C/C(=N\Nc1cccc(C(F)(F)F)c1)C(=O)c1ccsc1,.,23,40*,48,-27,-12
O=C(C1CCN(Cc2cccs2)CC1)N1CCN(Cc2ccc3c(c2)OCO3)CC1,10,-28,-3,16,-14,3
O=C(CCCn1c(=O)c2ccccc2n(CC(=O)N2CCN(c3ccccc3)CC2)c1=O)NCc1ccco1,8,11,-2,19,-7,6
C/C(=N\NC(=O)c1ccc(CN2CCOCC2)cc1)c1ccc([N+](=O)[O-])cc1,77*,15,2,15,-4,-4
O=C(Nc1ccc(Nc2ccccc2)cc1)c1cc([N+](=O)[O-])ccc1Cl,.,9,10,26,-16,41
COc1ccc2[nH]c(=O)c(CN(CCCN(C)C)C(=O)Nc3ccccc3)cc2c1,14,3,11,3,1,5
CC(=O)c1ccccc1NC(=O)COC(=O)CN1C(=O)C2CCCCC2C1=O (configuration not stated),.,.,.,7,.,.
CCCn1ncc2c(Nc3ccc(C)c(C)c3)ncnc21,.,-9,16,15,-9,8
COc1ccc(CNC(=O)c2noc(C(C)C)c2[N+](=O)[O-])cc1,54*,32,15,14,1,-1
O=C(NCC(c1cccnc1)N1CCN(c2ccc(F)cc2)CC1)c1ccccc1 (configuration not stated),89*,10,12,4,-2,39
Brc1cccc(OCCN2CCCCC2)c1,96*,-15,46,5,-3,9
CCn1c(O)c(N=N)c2ccccc21,-6,-10,9,27,-6,-5
O=C(/C=C\c1ccc(-c2cccc([N+](=O)[O-])c2)o1)N1CCOCC1,1,97*,8,29,-6,1
Cc1ccccc1NC(=S)N1CCN(Cc2ccccc2)CC1,-3,4,27,3,-7,-16
Cn1c(=O)[nH]c(=O)c2c1nc(N1CCNCC1)n2Cc1cccc2ccccc12,83*,0,10,11,9,4
